According to ChEMBL document CHEMBL3259675, “Novel N-substituted sophoridinol derivatives as anticancer agents” (Eur J Med Chem, 2014):
pIC50: −log10 of the molar value.

Test system: not listed separately
Assay: Mean residence time in Sprague-Dawley rat at 25 mg/kg, ig administered as single dose
Format: ADME, organism-based
Set-up: dose 25 mg/kg, route intragastric
Settings: in vivo, po
Outline: (§1)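 Male rats, 3 per study, each given a single dose of 25 mg/kg orally (ig) or 5 mg/kg iv. PK parameters from non-compartmental analysis. Oral bioavailability calculated from the ig and iv data.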

| Compound | MRT |
| --- | --- |
| OCCCC[C@@H]1[C@H]2CCCN3CCC[C@H](CN1Cc1ccc(Cl)cc1)[C@@H]23 | 3.28 h |

Test system: not listed separately
Assay: Oral bioavailability in Sprague-Dawley rat at 25 mg/kg administered as single dose
Format: ADME, organism-based
Settings: in vivo
Outline: as §1

| Compound | bioavailability |
| --- | --- |
| OCCCC[C@@H]1[C@H]2CCCN3CCC[C@H](CN1Cc1ccc(Cl)cc1)[C@@H]23 | 18% |

Test system: MCF7
Assay: Antiproliferative activity against human MCF7 cells assessed as growth inhibition after 48 hrs by MTT assay
Format: functional, cell-based
Settings: MCF7, 48 h
Outline: (§2)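 Cell lines from ATCC, grown in MEM-EBSS with 10% FBS and 1% penicillin-streptomycin at 37 °C, 5% CO2. Seeded at 4000 cells/well, left 24 h, then exposed to a concentration series for 48 h. Growth read by MTT. Percent inhibition was computed at each concentration and IC50 derived from it. Triplicate determinations, reported as mean SD.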

| Compound | pIC50 |
| --- | --- |
| OCCCC[C@@H]1[C@H]2CCCN3CCC[C@H](CN1Cc1ccc(Cl)cc1)[C@@H]23 | 5.24 |
| CC[C@@]1(O)C(=O)OCc2c1cc1n(c2=O)Cc2cc3c(CN(C)C)c(O)ccc3nc2-1 [TOPOTECAN] | 4.84 |

Test system: not listed separately
Assay: Antiproliferative activity against human U87 cells assessed as growth inhibition after 48 hrs by MTT assay
Format: functional, cell-based, U-87MG ATCC
Settings: U-87 MG
Outline: as §2

| Compound | pIC50 |
| --- | --- |
| OCCCC[C@@H]1[C@H]2CCCN3CCC[C@H](CN1Cc1ccc(Cl)cc1)[C@@H]23 | 5.34 |
| CC[C@@]1(O)C(=O)OCc2c1cc1n(c2=O)Cc2cc3c(CN(C)C)c(O)ccc3nc2-1 [TOPOTECAN] | 6.80 |

Test system: HCT-116
Assay: Antiproliferative activity against human HCT116 cells assessed as growth inhibition after 48 hrs by MTT assay
Format: functional, cell-based
Settings: HCT-116, 48 h
Outline: as §2

| Compound | pIC50 |
| --- | --- |
| OCCCC[C@@H]1[C@H]2CCCN3CCC[C@H](CN1Cc1ccc(Cl)cc1)[C@@H]23 | 4.97 |
| CC[C@@]1(O)C(=O)OCc2c1cc1n(c2=O)Cc2cc3c(CN(C)C)c(O)ccc3nc2-1 [TOPOTECAN] | 5.36 |

Test system: HepG2
Assay: Cell cycle arrest in human HepG2 cells assessed as accumulation at G0/G1 phase at 5 ug/ml after 24 hrs by FACS flow cytometric analysis (reference value: 4.1 %)
Format: functional
Settings: HepG2, 24 h
Outline: (§3)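 HepG2 cells exposed to 0, 2.5, 5 or 10 µg/ml for 24 h, then harvested. Fixed in 70% ethanol and held at −20 °C. Cell-cycle distribution determined by flow cytometry, with untreated cells as control.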

| Compound | inhibition at 5 µg/mL |
| --- | --- |
| OCCCC[C@@H]1[C@H]2CCCN3CCC[C@H](CN1Cc1ccc(Cl)cc1)[C@@H]23 | 3.3% |

Test system: not listed separately
Assay: AUC (0 to time) in Sprague-Dawley rat at 25 mg/kg, ig administered as single dose
Format: ADME, organism-based
Set-up: dose 25 mg/kg, route intragastric
Settings: plasma, po
Outline: (§4)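 Single dose given to three male rats per study, by oral gavage or intravenous injection. AUC was derived by non-compartmental analysis, n = 3.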

| Compound | AUC |
| --- | --- |
| OCCCC[C@@H]1[C@H]2CCCN3CCC[C@H](CN1Cc1ccc(Cl)cc1)[C@@H]23 | 18.6 µM·h |

Test system: not listed separately
Assay: Tmax in Sprague-Dawley rat at 5 mg/kg, iv administered as single dose
Format: ADME, organism-based
Set-up: dose 5 mg/kg, route intravenous
Settings: in vivo
Outline: as §1

| Compound | Tmax |
| --- | --- |
| OCCCC[C@@H]1[C@H]2CCCN3CCC[C@H](CN1Cc1ccc(Cl)cc1)[C@@H]23 | 15 min |

Test system: not listed separately
Assay: Half life in Sprague-Dawley rat at 25 mg/kg, ig administered as single dose
Format: ADME, organism-based
Set-up: dose 25 mg/kg, route intragastric
Settings: in vivo, po
Outline: as §1

| Compound | half-life |
| --- | --- |
| OCCCC[C@@H]1[C@H]2CCCN3CCC[C@H](CN1Cc1ccc(Cl)cc1)[C@@H]23 | 232 min |

Test system: not listed separately
Assay: Cmax in Sprague-Dawley rat at 25 mg/kg, ig administered as single dose
Format: ADME, organism-based
Set-up: dose 25 mg/kg, route intragastric
Settings: in vivo, po
Outline: as §1

| Compound | Cmax |
| --- | --- |
| OCCCC[C@@H]1[C@H]2CCCN3CCC[C@H](CN1Cc1ccc(Cl)cc1)[C@@H]23 | 5.25 µM |

Test system: HepG2
Assay: Antiproliferative activity against human HepG2 cells assessed as growth inhibition after 48 hrs by MTT assay
Format: functional, cell-based
Settings: HepG2, 48 h
Outline: as §2

| Compound | pIC50 | IC50 |
| --- | --- | --- |
| OCCCC[C@@H]1[C@H]2CCCN3CCC[C@H](CN1Cc1ccc(Cl)cc1)[C@@H]23 | 5.03 | – |
| O=C(O)CCC[C@@H]1[C@H]2CCCN3CCC[C@H](CN1C(=O)CBr)[C@@H]23 | – | 15.4 µg/mL |
| O=C1CCC[C@@H]2[C@H]3CCCN4CCC[C@H](CN12)[C@@H]34 [SOPHORIDINE] | – | > 20 µg/mL |
| CC[C@@]1(O)C(=O)OCc2c1cc1n(c2=O)Cc2cc3c(CN(C)C)c(O)ccc3nc2-1 [TOPOTECAN] | 5.78 | – |

Test system: not listed separately
Assay: Half life in Sprague-Dawley rat at 5 mg/kg, iv administered as single dose
Format: ADME, organism-based
Set-up: dose 5 mg/kg, route intravenous
Settings: in vivo
Outline: as §1

| Compound | half-life |
| --- | --- |
| OCCCC[C@@H]1[C@H]2CCCN3CCC[C@H](CN1Cc1ccc(Cl)cc1)[C@@H]23 | 268 min |

Test system: not listed separately
Assay: Tmax in Sprague-Dawley rat at 25 mg/kg, ig administered as single dose
Format: ADME, organism-based
Set-up: dose 25 mg/kg, route intragastric
Settings: in vivo, po
Outline: as §1

| Compound | Tmax |
| --- | --- |
| OCCCC[C@@H]1[C@H]2CCCN3CCC[C@H](CN1Cc1ccc(Cl)cc1)[C@@H]23 | 39.6 min |

Test system: HepG2
Assay: Cell cycle arrest in human HepG2 cells assessed as accumulation at G0/G1 phase at 2.5 ug/ml after 24 hrs by FACS flow cytometric analysis (reference value: 4.1 %)
Format: functional
Settings: HepG2, 24 h
Outline: as §3

| Compound | inhibition at 2.5 µg/mL |
| --- | --- |
| OCCCC[C@@H]1[C@H]2CCCN3CCC[C@H](CN1Cc1ccc(Cl)cc1)[C@@H]23 | 4.1% |

Test system: HepG2
Assay: Cell cycle arrest in human HepG2 cells assessed as accumulation at G0/G1 phase at 10 ug/ml after 24 hrs by FACS flow cytometric analysis (reference value: 4.1 %)
Format: functional
Settings: HepG2, 24 h
Outline: as §3

| Compound | inhibition at 10 µg/mL |
| --- | --- |
| OCCCC[C@@H]1[C@H]2CCCN3CCC[C@H](CN1Cc1ccc(Cl)cc1)[C@@H]23 | 3.3% |

Test system: HepG2
Assay: Antiproliferative activity against human HepG2 cells assessed as growth inhibition at 10 ug/ml after 48 hrs by MTT assay
Format: functional
Settings: HepG2, 48 h
Outline: as §2

| Compound | inhibition at 10 µg/mL |
| --- | --- |
| OCCCC[C@@H]1[C@H]2CCCN3CCC[C@@H](CN1Cc1ccccc1)[C@@H]23 | 31% |
| COCCCC[C@@H]1[C@H]2CCCN3CCC[C@H](CN1Cc1ccccc1)[C@@H]23 | 4.4% |
| COC(=O)CCC[C@H]1NC[C@H]2CCCN3CCC[C@H]1[C@H]23 | 33.4% |
| CCCN1C[C@H]2CCCN3CCC[C@@H]([C@H]23)[C@H]1CCCC(=O)OC | 24.9% |
| COC(=O)CCC[C@@H]1[C@H]2CCCN3CCC[C@H](CN1CC(C)C)[C@@H]23 | 26.8% |
| COC(=O)CCC[C@@H]1[C@H]2CCCN3CCC[C@H](CN1Cc1ccccc1F)[C@@H]23 | 60.8% |
| COC(=O)CCC[C@@H]1[C@H]2CCCN3CCC[C@H](CN1Cc1cccc(F)c1)[C@@H]23 | 81.8% |
| COC(=O)CCC[C@@H]1[C@H]2CCCN3CCC[C@H](CN1Cc1ccc(F)cc1)[C@@H]23 | 73.1% |
| OCCCC[C@@H]1[C@H]2CCCN3CCC[C@H](CN1Cc1ccc(Cl)cc1)[C@@H]23 | 87.7% |
| CC[C@@]1(O)C(=O)OCc2c1cc1n(c2=O)Cc2cc3c(CN(C)C)c(O)ccc3nc2-1 [TOPOTECAN] | 72.6% |

Test system: Mus musculus
Assay: Toxicity in mouse assessed as body weight at 250 to 1000 mg/kg, ig
Format: organism-based
Set-up: dose 250-1000 mg/kg, route intragastric
Settings: in vivo, po

| Compound | Activity |
| --- | --- |
| OCCCC[C@@H]1[C@H]2CCCN3CCC[C@H](CN1Cc1ccc(Cl)cc1)[C@@H]23 | Non-toxic |

Test system: Mus musculus
Assay: Toxicity in mouse at 250 to 1000 mg/kg, ig
Format: organism-based
Set-up: dose 250-1000 mg/kg, route intragastric
Settings: in vivo, po
Outline: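 Single-dose toxicity in mice: compound given intragastrically at 250, 500 or 1000 mg/kg, with deaths monitored.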

| Compound | Activity |
| --- | --- |
| OCCCC[C@@H]1[C@H]2CCCN3CCC[C@H](CN1Cc1ccc(Cl)cc1)[C@@H]23 | Non-toxic |

Test system: not listed separately
Assay: Mean residence time in Sprague-Dawley rat at 5 mg/kg, iv administered as single dose
Format: ADME, organism-based
Set-up: dose 5 mg/kg, route intravenous
Settings: in vivo
Outline: as §1

| Compound | MRT |
| --- | --- |
| OCCCC[C@@H]1[C@H]2CCCN3CCC[C@H](CN1Cc1ccc(Cl)cc1)[C@@H]23 | 2.39 h |

Test system: NCI-H1299
Assay: Antiproliferative activity against human NCI-H1299 cells assessed as growth inhibition after 48 hrs by MTT assay
Format: functional, cell-based
Settings: NCI-H1299, 48 h
Outline: as §2

| Compound | pIC50 |
| --- | --- |
| OCCCC[C@@H]1[C@H]2CCCN3CCC[C@H](CN1Cc1ccc(Cl)cc1)[C@@H]23 | 5.26 |
| CC[C@@]1(O)C(=O)OCc2c1cc1n(c2=O)Cc2cc3c(CN(C)C)c(O)ccc3nc2-1 [TOPOTECAN] | 4.96 |

Test system: not listed separately
Assay: AUC (0 to time) in Sprague-Dawley rat at 5 mg/kg, iv administered as single dose
Format: ADME, organism-based
Set-up: dose 5 mg/kg, route intravenous
Settings: plasma
Outline: as §4

| Compound | AUC |
| --- | --- |
| OCCCC[C@@H]1[C@H]2CCCN3CCC[C@H](CN1Cc1ccc(Cl)cc1)[C@@H]23 | 20.5 µM·h |

Test system: KB
Assay: Antiproliferative activity against human KB cells assessed as growth inhibition after 48 hrs by MTT assay
Format: functional, cell-based
Settings: not given
Outline: as §2

| Compound | pIC50 |
| --- | --- |
| OCCCC[C@@H]1[C@H]2CCCN3CCC[C@H](CN1Cc1ccc(Cl)cc1)[C@@H]23 | 4.71 |
| CC[C@@]1(O)C(=O)OCc2c1cc1n(c2=O)Cc2cc3c(CN(C)C)c(O)ccc3nc2-1 [TOPOTECAN] | < 3.70 |

Test system: not listed separately
Assay: Cmax in Sprague-Dawley rat at 5 mg/kg, iv administered as single dose
Format: ADME, organism-based
Set-up: dose 5 mg/kg, route intravenous
Settings: in vivo
Outline: as §1

| Compound | Cmax |
| --- | --- |
| OCCCC[C@@H]1[C@H]2CCCN3CCC[C@H](CN1Cc1ccc(Cl)cc1)[C@@H]23 | 3.43 µM |
